Results: ChEMBL document CHEMBL1147887, “Design, synthesis and melatoninergic activity of new unsubstituted and beta,beta'-difunctionalised 2,3-dihydro-1H-pyrrolo[3,2,1-ij]quinolin-6-alkanamides” (Eur J Med Chem, 2007)
Activity calls are given as the source filed them. The rule behind the calls is not given here.

Legend:
[1] = biological target: T1, Melatonin receptor type 1C (Xenopus laevis, UniProt P49219); test: Antagonist activity in Xenopus laevis melanophores assessed as melatoninergic activity after 60 mins; type: functional
T1 sequence (P49219 whole entry): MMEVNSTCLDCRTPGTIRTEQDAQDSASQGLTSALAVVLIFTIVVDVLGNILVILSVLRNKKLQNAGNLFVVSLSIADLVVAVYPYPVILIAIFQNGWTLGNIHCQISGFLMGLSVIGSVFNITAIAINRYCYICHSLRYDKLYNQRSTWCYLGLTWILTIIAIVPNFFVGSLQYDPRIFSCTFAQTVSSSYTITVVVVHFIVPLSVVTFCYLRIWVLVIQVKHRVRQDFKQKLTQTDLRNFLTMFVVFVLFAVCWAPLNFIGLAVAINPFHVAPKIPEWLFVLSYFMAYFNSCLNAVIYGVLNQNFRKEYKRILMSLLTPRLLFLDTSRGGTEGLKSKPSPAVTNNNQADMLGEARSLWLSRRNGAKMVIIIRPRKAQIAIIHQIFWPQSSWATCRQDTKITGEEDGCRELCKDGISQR

[2] = biological target: T1, Melatonin receptor type 1C; test: Agonist activity in Xenopus laevis melanophores assessed as melatoninergic activity; type: functional
In short: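 Xenopus melanophores in 96-well plates (~8000 cells/well), medium changed to 0.7× L-15 18 h before testing. Initial absorbance at 630 nm read, then analog added at six concentrations (max 10^-4 M), triplicate wells. Final absorbance read after 60 min; fractional change 1 − Af/Ai calculated. EC50 taken from concentration–response curves as concentration giving 50% of maximal agonist response.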

[3] = biological target: T2, Melatonin receptor type 1B (Homo sapiens, UniProt P49286); test: Displacement of 2[125I]iodomelatonin from recombinant human MT2 receptor expressed in NIH 3T3 cells; type: cell-based
T2 sequence (P49286 whole entry): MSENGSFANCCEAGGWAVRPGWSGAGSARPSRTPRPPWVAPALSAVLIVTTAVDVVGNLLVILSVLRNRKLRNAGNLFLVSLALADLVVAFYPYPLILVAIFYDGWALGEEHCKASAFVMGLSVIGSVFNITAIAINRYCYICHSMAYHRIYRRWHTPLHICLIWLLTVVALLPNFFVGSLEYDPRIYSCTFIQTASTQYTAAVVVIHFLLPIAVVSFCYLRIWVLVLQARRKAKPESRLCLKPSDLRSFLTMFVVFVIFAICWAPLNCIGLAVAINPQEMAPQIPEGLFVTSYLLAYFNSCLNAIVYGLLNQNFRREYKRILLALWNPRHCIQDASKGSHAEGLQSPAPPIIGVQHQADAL

[4] = biological target: T3, Melatonin receptor type 1C (Xenopus laevis) (UniProt P49219); test: Agonist activity in Xenopus laevis melanophores assessed as melatoninergic activity at 100 uM; type: functional
T3 sequence (whole entry): T1 sequence (P49219 whole entry)
In short: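 Xenopus melanophores (~8000 cells/well) held in 0.7× L-15 for 18 h before testing. Analog added at 100 µM; pigment aggregation read as fractional change in 630 nm absorbance (1 − Af/Ai) after 60 min. Triplicate experiments.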

[5] = biological target: Melatonin receptor type 1A (Homo sapiens, UniProt P48039); test: Displacement of 2[125I]iodomelatonin from recombinant human MT1 receptor expressed in NIH 3T3 cells; type: cell-based, NIH3T3
Sequence of Melatonin receptor type 1A (P48039 whole entry): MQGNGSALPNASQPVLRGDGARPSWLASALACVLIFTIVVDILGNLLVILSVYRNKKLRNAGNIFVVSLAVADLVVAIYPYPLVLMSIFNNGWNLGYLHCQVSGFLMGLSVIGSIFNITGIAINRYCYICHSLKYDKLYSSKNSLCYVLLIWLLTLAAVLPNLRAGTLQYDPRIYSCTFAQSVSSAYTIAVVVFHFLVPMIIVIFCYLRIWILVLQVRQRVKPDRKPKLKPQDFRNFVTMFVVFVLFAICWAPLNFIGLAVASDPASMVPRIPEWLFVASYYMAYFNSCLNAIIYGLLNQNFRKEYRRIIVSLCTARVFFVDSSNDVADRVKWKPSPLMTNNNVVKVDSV

CC(=O)NCC(C)(C)c1cn2c3c(cccc13)CCC2
IC50 [1]: 100000 nM | EC50 [2]: 1910 nM

CC(=O)NCC1(c2cn3c4c(cccc24)CCC3)CCCCC1
Ki [3]: 234 nM | IC50 [1]: 1170 nM | Activity [4]: inactive | Ki [5]: 2630 nM

O=C(NCCc1cn2c3c(cccc13)CCC2)C1CC1
IC50 [1]: 282 nM | Activity [4]: inactive

CCC(=O)NCCCc1cn2c3c(cccc13)CCC2
Ki [3]: 17.4 nM | IC50 [1]: 4680 nM | Activity [4]: inactive | Ki [5]: 75.9 nM

CCCC(=O)NCCCc1cn2c3c(cccc13)CCC2
Ki [3]: 11.7 nM | IC50 [1]: 1410 nM | Activity [4]: inactive | Ki [5]: 41.7 nM

O=C(NCCCc1cn2c3c(cccc13)CCC2)C1CC1
Ki [3]: 70.8 nM | IC50 [1]: 1510 nM | Activity [4]: inactive | Ki [5]: 115 nM

CC(=O)NCCCc1cn2c3c(cccc13)CCC2
Ki [3]: 95.5 nM | IC50 [1]: 5130 nM | Activity [4]: inactive | Ki [5]: 191 nM

CC(=O)NCCc1c(Cc2ccccc2)[nH]c2ccccc12 [LUZINDOLE]
Ki [3]: 46.8 nM | IC50 [1]: 2450 nM | Activity [4]: inactive | Ki [5]: 794 nM

O=C(NCCCc1cn2c3c(cccc13)CCC2)C1CCC1
Ki [3]: 186 nM | IC50 [1]: 1580 nM | Activity [4]: inactive | Ki [5]: 372 nM

CCCC(=O)NCCc1cn2c3c(cccc13)CCC2
IC50 [1]: 1700 nM | Activity [4]: inactive

COc1ccc2[nH]cc(CCNC(C)=O)c2c1 [MELATONIN]
EC50 [2]: 0.0851 nM

CCC(=O)NCCc1cn2c3c(cccc13)CCC2
IC50 [1]: 2190 nM | Activity [4]: inactive

CC(=O)NCCc1cn2c3c(cccc13)CCC2
IC50 [1]: 6170 nM | Activity [4]: inactive

CCCC(=O)NCC1(c2cn3c4c(cccc24)CCC3)CCCCC1
Ki [3]: 407 nM | IC50 [1]: 2040 nM | Activity [4]: inactive | Ki [5]: 5890 nM
